Calls of active or inactive are those of the source.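 How the source made its calls: active means strong luminescence drop, meaning toxicity to breast epithelial cells with E-cadherin silenced, a stem-like cancer model; inactive means the rest.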

Test system in the first experiment: not listed separately
The experiment can be described thus: cytotoxicity toward E-cadherin-knockdown HMLE CSC-like cells – cell-based, CellTiter-Glo luminescence, dry powder, dose response (AID 588704). The conditions noted are these: HMLE_shECad viability, CellTiter-Glo luminescence, 72 h. In outline: (§1)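 Incubation: Compound added 24 h after seeding, then 72 h exposure | Test system: EMT-induced HMLE_shECad cancer stem cell-like cells | Repeats: Two replicates (duplicate) | Measured by: CellTiter-Glo luminescence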
Consider `O=C(COc1ccc(Cl)cc1Cl)N/N=C/c1cnc[nH]1`, for which the result was inactive.

For another experiment, the system named is HMLE_shECad viability, CellTiter-Glo luminescence, 72 h. Described as above.
Conditions: not given
In outline: as §1
With `O=C(COc1c(Cl)cc(Cl)cc1Cl)N/N=C/c1ccc[nH]1`, the half-maximal activity concentration (AC50) (in general, the concentration giving half of the maximal activity seen) is 470 nM.

As to `O=C(N/N=C/c1ccc[nH]1)c1cc2ccccc2o1`, the AC50 was 2460 nM.

Take `O=C(COc1ccc(Cl)cc1Cl)N/N=C/c1ccc[nH]1`: the AC50 is 3390 nM.

For `CC(C)(C)c1ccc2c(c1)OC(C(=O)N/N=C/c1ccc[nH]1)CO2` (configuration not stated), the AC50 was 3480 nM.

Regarding `O=C(COc1cc(Cl)ccc1Cl)N/N=C/c1ccc[nH]1`, the AC50 is 930 nM.

On to `Cc1cc(Cl)ccc1OCC(=O)N/N=C/c1ccc[nH]1`, for which the AC50 was 4580 nM.

For the origin of these results see PubChem BioAssay AID588704 (Broad Institute, 2011).
